UHRF1 MBD2 ctr: human UHRF1 methylated DNA binding inhibitors. UHRF1 binding to methylated oligo, TR-FRET. inhibition, % at 4.4 µM. actives 0.75% (n = 370,000);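 note: UHRF1 SRA domain binding a hemimethylated CpG hairpin DNA probe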
Target sequence (Q96T88 whole entry, looked up, the tested form may be a part): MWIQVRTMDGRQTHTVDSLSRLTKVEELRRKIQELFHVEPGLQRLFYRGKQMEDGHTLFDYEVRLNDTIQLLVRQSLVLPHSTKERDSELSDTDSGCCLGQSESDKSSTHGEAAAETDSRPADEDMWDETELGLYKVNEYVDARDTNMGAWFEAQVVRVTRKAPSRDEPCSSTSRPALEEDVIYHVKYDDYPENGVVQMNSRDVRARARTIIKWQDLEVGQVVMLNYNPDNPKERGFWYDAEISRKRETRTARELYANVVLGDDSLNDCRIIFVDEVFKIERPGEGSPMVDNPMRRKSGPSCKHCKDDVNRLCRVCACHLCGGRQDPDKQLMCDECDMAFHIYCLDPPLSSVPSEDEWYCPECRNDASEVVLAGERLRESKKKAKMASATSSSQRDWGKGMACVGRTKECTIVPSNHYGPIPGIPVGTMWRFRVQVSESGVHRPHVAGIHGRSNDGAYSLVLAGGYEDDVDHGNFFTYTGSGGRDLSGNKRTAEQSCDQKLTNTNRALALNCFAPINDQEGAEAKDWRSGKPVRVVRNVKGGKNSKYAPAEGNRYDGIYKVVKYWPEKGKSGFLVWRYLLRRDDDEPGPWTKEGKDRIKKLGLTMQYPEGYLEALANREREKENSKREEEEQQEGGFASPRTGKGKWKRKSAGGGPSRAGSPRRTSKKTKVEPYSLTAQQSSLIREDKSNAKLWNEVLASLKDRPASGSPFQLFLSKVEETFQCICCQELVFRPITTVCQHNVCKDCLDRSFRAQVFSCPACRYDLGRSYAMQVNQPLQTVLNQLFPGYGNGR
TDP2 inh: blocks human TDP2 phosphodiesterase activity. O95551. recombinant TDP2, T5PNP hydrolysis, p-nitrophenol absorbance 415 nm. inhibition, % at 12.8 µM. actives 0.34% (n = 370,000). AID 720702;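 active = inhibition above the mean of all tested compounds plus 3 SD, set per campaign, cut at about 25% in these data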
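test system = human TDP2 enzyme | input = TDP2 enzyme at 120 nM final | medium = 50 mM Tris-HCl pH 7.5 with Mg2+, KCl, DTT, BSA | also added = T5PNP substrate, 5 mM | times = 2 h at 37 °C | technique = epi absorbance | benchmarks = high control without enzyme, low control DMSO plus TDP2 | replication = each compound tested once, singlicate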
Tn7 DDE FP: disrupts Tn7 cyclic peptide binding to fibrin D-Dimer-E complex; actives 0.13% (n = 370,000); inhibition, % at 8.3 µM; FP displacement of FITC-Tn7 peptide from fibrin DD(E); 0% = median of compound wells per plate;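 active = inhibition above the mean of compounds falling within the control limits plus 3 SD of them, cut at about 14% in these data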
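Also added: labelled Tn7 tracer, 0.1 µM; Assay system: human fibrin DD(E) protein; Amount: 2 µM fibrin DD(E); Schedule: 10 min compound pre-incubation, 3 h probe incubation at room temperature; Repeats: one replicate per compound; Read-out basis: percent inhibition; Measured by: fluorescence polarization of the labelled Tn7 tracer.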
LEDGF integ inh: blocks HIV-1 LEDGF/p75-dependent DNA integration. TR-FRET IN-LEDGF/p75 DNA integration, Eu/Cy5. inhibition, % at 3.7 µM. AID 743269. actives 0.64% (n = 370,000);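 active = inhibition above the screen-wide mean plus 3 SD, cut at about 13% in these data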;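 note: signal is the Cy5 over europium emission ratio at 671 and 618 nm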
Tn6 DDE FP: disrupts Tn6 cyclic peptide binding to fibrin D-Dimer-E complex. P02675. Fibrin DD(E) TRITC-Tn6 fluorescence polarization displacement. inhibition, % at 8.3 µM. actives 0.21% (n = 370,000). AID 720509;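 active = inhibition above a per-campaign cutoff: mean of compounds within control limits plus 3 SD, cut at about 15% in these data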
MBD2 DNA inh: inhibitors of human MBD2 binding to methylated oligonucleotide | TR-FRET | inhibition, % at 4.4 µM | actives 0.31% (n = 370,000) | AID 686964; in the data active = inhibition above about 13%
UHRF1 DNA bind: UHRF1 methyl-oligo binding inhibition as MBD2 counter-screen | shares compounds with MBD2 DNA inh | UHRF1 binding to methylated oligonucleotide, TR-FRET | inhibition, % at 4.4 µM | actives 25% (n = 1,000);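 note: UHRF1 SRA domain binding a labeled hemimethylated CpG hairpin DNA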
MBD2 DBD conf: confirmation of human MBD2-DBD methylated oligonucleotide binding inhibitors. TR-FRET MBD2-DBD binding to methylated oligonucleotide. actives 26% (n = 1,000). shares compounds with MBD2 DNA inh. inhibition, % at 4.4 µM; in the data active = inhibition above about 14%
Tn6 DDE ctr: counter-screen for inhibitors of Tn6 peptide binding to fibrin DD(E) | shares compounds with Tn6 DDE FP | TRITC-Tn6 fluorescence polarization displacement; 0% = median of compound wells, not DMSO | inhibition, % at 8.3 µM | actives 2% (n = 680) | AID 720621;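 active = inhibition above the mean of test compounds lying between the control limits plus 3 SD of those, cut at about 14% in these data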
Tn6 DDE conf: confirmation of inhibitors of Tn6 binding to human fibrin DD(E); shares compounds with Tn6 DDE FP; FP displacement of TRITC-Tn6 peptide from DD(E); 0% = per-plate median of test wells; inhibition, % at 8.3 µM; actives 10% (n = 680); AID 720631;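 active = inhibition above the mean of compounds lying within the control limits plus 3 SD, cut at about 16% in these data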
TDP2 inh conf: confirmation of human TDP2 inhibitors; shares compounds with TDP2 inh; inhibition, % at 12.8 µM; actives 22% (n = 1,100); AID 743263; recombinant human TDP2, absorbance read-out; in the data active = inhibition above about 25%
IN multimer act: HIV-1 integrase multimerization activation, counter-screen | actives 17% (n = 2,000) | activation, % at 7.7 µM | TR-FRET HIV-1 integrase multimerization, biochemical | shares compounds with LEDGF integ inh; in the data active = activation above about 8.9%
TRFRET interf: counter-screen for LEDGF/p75 integration inhibitors: TR-FRET optical interference | 2,000 tested, under 10 active | shares compounds with LEDGF integ inh | TR-FRET optical interference counterscreen, HIV-1 IN multimerization | inhibition, % at 7.7 µM;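 active = inhibition above the mean over all tested compounds plus 3 SD, which no compound reached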
LEDGF integ conf: confirmation of HIV-1 LEDGF/p75-dependent integration inhibitors; inhibition, % at 3.7 µM; AID 1053136; shares compounds with LEDGF integ inh; TR-FRET LEDGF/p75-dependent HIV-1 integration, biochemical; actives 36% (n = 2,000); in the data active = inhibition above about 14%
Hits are given with their value; i = inactive; nt = not tested or not shown. Rows were chosen to be rich in hits. Some 1.9% of all compounds tested hit in one or more screens of this group. Cut-off read from the data, not from the text of the source, unless noted: active = inhibition above about 21%; inactive = the rest.

SMILES	UHRF1 MBD2 ctr	TDP2 inh	Tn7 DDE FP	LEDGF integ inh	Tn6 DDE FP	MBD2 DNA inh	UHRF1 DNA bind	MBD2 DBD conf	IN multimer act	TRFRET interf	LEDGF integ conf	others
O=C1/C(=C/C=C/c2ccco2)SC(=S)N1NS(=O)(=O)c1ccccc1	97	i	i	71	i	69	88	51	20	i	76
N#Cc1c(SCC(=O)Nc2nncs2)sc2c(O)cc(=O)[nH]c12	48	i	i	20	i	18	43	23	29	i	26
Cn1cccc1CC(=O)NN=C/C=C\c1ccco1	85	i	i	81	i	66	i	i	11	i	31
CC(C)C[C@H]1COc2cc(Br)ccc2S(=O)(=O)N1Cc1cn(Cc2ccc(Cl)cc2)nn1	i	i	i	i	i	i	nt	nt	nt	nt	nt
CCOC(=O)[C@]12CCCC=C1N(CCCOC)C(=O)[C@@H]2CC(=O)N1CCN(C(=O)c2ccco2)CC1	i	i	i	i	i	i	nt	nt	nt	nt	nt
O=C(COC(=O)c1ccccc1)Nc1ncc([N+](=O)[O-])s1	44	i	i	15	i	15	48	18	i	i	34
O=C(O)c1[nH]c2ccccc2c1C(c1ccccc1)c1c(C(=O)O)[nH]c2ccccc12	i	i	i	i	i	i	nt	nt	nt	nt	nt
O=c1cc(Br)c(O)c(Br)cc1Br	39	i	i	46	i	14	i	i	i	i	21
COc1cc(Br)c(C(=O)c2nccc3cc(OC)c(OC)cc23)cc1OC	25	91	i	15	i	14	37	26	i	i	75	TDP2 inh conf=56
COc1ccc(N2C(=O)c3[nH]nc(-c4ccccc4)c3C2c2ccc(Br)cc2)cc1 (centres undefined)	i	i	i	i	i	i	nt	nt	nt	nt	nt
CC(C)[C@H](NC(=O)c1cccs1)C(=O)N1CCC[C@H]1C(=O)NCc1ccccc1	i	i	i	i	i	i	nt	nt	nt	nt	nt
CCOC(=O)[C@]12CCCC=C1N(CCCOC)C(=O)[C@@H]2CC(=O)NCc1ccccc1	i	i	i	i	i	i	nt	nt	nt	nt	nt
O=C(c1ccc2c(c1)C(=O)NC2=O)c1ccc2c(c1)C(=O)NC2=O	i	i	i	i	i	i	nt	nt	nt	nt	nt
O=C1Cc2cccc(=O)c(O)c2C(=O)O1	28	i	i	20	i	13	28	i	i	i	26
O=Cc1cccc(OC(=O)/C=C/c2ccco2)c1	48	i	i	16	i	17	48	25	11	i	36
O=C1CC(=O)N(Cc2ccco2)C(=O)N1	93	i	i	89	i	64	100	74	18	i	87
O=c1c2cc(O)c(O)cc2oc2cc(O)c(C3OC(CO)C(O)C(O)C3O)c(O)c12 (centres undefined)	60	i	i	82	i	43	45	40	70	i	86
O=c1ccc2ccc(O)cc2o1	i	i	i	i	i	i	nt	nt	nt	nt	nt
O=C(C1CCN(c2ncnc3c2sc2cccc(F)c23)CC1)N1CCCCC1	i	i	i	i	i	i	nt	nt	nt	nt	nt
CCCN(C(=O)CCc1cn(CCC)c2ccccc12)c1ccc(Oc2cccnc2)cc1	i	i	i	i	i	i	nt	nt	nt	nt	nt
COc1ccc(Br)cc1CNC(=O)CCNC(=O)Cn1ccc2ccccc2c1=O	i	i	i	i	i	i	nt	nt	nt	nt	nt
COc1cc(Cl)c(C)cc1NC(=O)CN1CCN(C(=O)c2cccs2)CC1	i	i	i	i	i	i	nt	nt	nt	nt	nt
O=C(NCc1cccnc1)C(=O)N/N=C/c1ccc([N+](=O)[O-])cc1	i	i	i	i	i	i	nt	nt	nt	nt	nt
C=CCSC1=N/C(=C\C=C\c2ccco2)C(=O)S1	75	i	i	62	i	43	40	17	i	i	75
CC(C(=O)O)N1C(=O)/C(=C/C=C/c2ccco2)SC1=S (centres undefined)	101	i	i	93	i	101	103	110	48	i	88
SMILES	UHRF1 MBD2 ctr	TDP2 inh	Tn7 DDE FP	LEDGF integ inh	Tn6 DDE FP	MBD2 DNA inh	UHRF1 DNA bind	MBD2 DBD conf	IN multimer act	TRFRET interf	LEDGF integ conf	others
CC1CCCCN1C(=O)c1ccc(CNC(=O)c2cccc(Br)c2)cc1 (centres undefined)	i	i	i	i	i	i	nt	nt	nt	nt	nt
CCNc1nc(NC(C)C)nc(N(C#N)CC(=O)OC)n1	63	i	i	18	i	32	i	i	i	i	i
COc1ccc(C2CC3CN(C4CCCCC4)C(=O)C3N2C)cc1 (centres undefined)	i	i	i	i	i	i	nt	nt	nt	nt	nt
O=c1ccc2cc(O)c(O)cc2o1	94	i	i	94	i	71	i	i	i	i	i
Cc1cc(C)n2c(Nc3ccc4c(c3)OCCO4)c(-c3ccc(C)o3)nc2n1	26	i	i	24	i	16	i	i	i	i	i
Cc1ccc(S(=O)(=O)NCC2CCN(C(=O)C(=O)c3cc4ccccc4o3)CC2)cc1	i	i	i	i	i	i	nt	nt	nt	nt	nt
N#C/C(=C\c1ccc(O)c(O)c1)C(=O)c1ccc(O)c(O)c1	64	i	i	91	i	19	67	29	20	i	90
N#C/C(=C\c1ccc(O)c(O)c1)C(=O)N1CCCC1	i	i	i	i	i	i	nt	nt	nt	nt	nt
O=C1c2cccc(NCCCNCCO)c2C(=O)c2cccc(NCCCNCCO)c21	93	i	i	16	21	105	82	102	18	i	13	Tn6 DDE ctr=i;Tn6 DDE conf=32

Assay outcomes as filed in PubChem BioAssay.
